SENP8 block-1: SENP8 (human) protease inhibition. Q96LD8. recombinant SENP8, Nedd8 substrate fluorescence. inhibition, % at 20 µM. hit rate 0.64% among 360,000. AID 602440; in the data active = inhibition mostly above about 40%, no sharp cut-off; inactive = mostly below about 27%
Target sequence (Q96LD8 whole entry, looked up): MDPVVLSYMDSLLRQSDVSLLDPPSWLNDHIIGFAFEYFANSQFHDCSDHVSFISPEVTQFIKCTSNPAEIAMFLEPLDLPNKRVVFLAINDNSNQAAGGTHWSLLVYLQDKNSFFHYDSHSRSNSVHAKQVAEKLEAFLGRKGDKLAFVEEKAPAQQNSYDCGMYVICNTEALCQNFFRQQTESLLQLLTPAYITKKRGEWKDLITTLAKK
SENP7 block: blocks the human protease SENP7. AID 434973. hit rate 1.5% among 330,000. inhibition, % at 5 µM. Q9BQF6. recombinant SENP7, Z-RLRGG-aminoluciferin luminescence, 40 min;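 active = inhibition above about 50% at the single test dose, limit read from the data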;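 note: plate controls were DMSO with enzyme for no effect and no enzyme buffer wells for full effect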
SENP8 block-2: blocks the human protease SENP8; purified SENP8, Z-RLRGG-aminoluciferin cleavage, luminescence; inhibition, % at 10 µM; hit rate 1.2% among 330,000; in the data active = inhibition above about 50%
SENP1 FRET inh: SENP1 (human) catalytic domain inhibition; recombinant SENP1 catalytic domain, CyPet-SUMO1-YPet FRET cleavage; hit rate 0.21% among 360,000; inhibition, % at 10 µM;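 active = inhibition at least 30% at 10 µM, raw YFP signal under a set limit, fluorescence ratio 0.5 to 1.5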;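 note: 0% = enzyme with DMSO and 100% = no enzyme wells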
Target sequence (Q9P0U3 419-644 limits assumed): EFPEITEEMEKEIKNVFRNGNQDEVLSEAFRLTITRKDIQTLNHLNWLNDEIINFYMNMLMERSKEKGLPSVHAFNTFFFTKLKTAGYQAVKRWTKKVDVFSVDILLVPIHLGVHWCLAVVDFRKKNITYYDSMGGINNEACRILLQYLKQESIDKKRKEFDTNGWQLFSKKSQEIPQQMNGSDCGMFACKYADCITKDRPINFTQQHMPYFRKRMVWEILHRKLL
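System: Recombinant human SENP1 catalytic domain, His6-tagged | Incubation: Enzyme reaction for 50 min at room temperature, dark | Medium: Tris pH 8 with BME, BSA, NP40 and catalase | Also added: 25 nM SUMO1 FRET substrate | Compound: 10 µM single point, 0.5% DMSO | Measured by: FRET fluorescence in CFP and YFP emission channels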
SENP6 inh: SENP6 protease inhibition | Recombinant SENP6 catalytic domain, aminoluciferin luminescence | Q9GZR1 | inhibition, % at 10 µM | hit rate 1.8% among 330,000 | AID 2599;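 active = inhibition above about 50% at the single tested dose, limit read from the data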;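 note: plate controls were DMSO wells with enzyme for no effect and DMSO wells lacking enzyme for full effect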
SENP8 inh conf: SENP8 (human) inhibition, single concentration confirmation; inhibition, % at 25 µM; AID 624319; hit rate 15% among 1,400; purified SENP8, Nedd8-AMC/pro-Nedd8 cleavage fluorescence, 30 min; shares compounds with SENP8 block-1; in the data active = inhibition mostly above about 39%, no sharp cut-off; inactive = mostly below about 34%
SENP1 inh conf: confirmation of human SENP1 SUMO protease inhibitors. AID 651678. inhibition, % at 10 µM. shares compounds with SENP1 FRET inh. hit rate 34% among 520. recombinant SENP1, CyPet-SUMO1-YPet FRET cleavage; in the data active = inhibition mostly above about 35%, no sharp cut-off; inactive = mostly below about 32%;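 note: 0% = enzyme with DMSO and 100% = no enzyme control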
SENP1 kin conf: SENP1 (human) inhibition, kinetic confirmation; shares compounds with SENP1 FRET inh; recombinant SENP1, CyPet-SUMO1-YPet FRET kinetic cleavage; inhibition, % at 10 µM; hit rate 26% among 520; AID 651690; in the data active = inhibition mostly above about 32%, no sharp cut-off; inactive = mostly below about 29%;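 note: 0% = DMSO with enzyme and 100% = no enzyme substrate only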
Numbers without * were called inactive; nt = no result shown. In the library only some 2.5% were active in any assay of this set; here they are far more common.

SMILES | SENP8 block-1 | SENP7 block | SENP8 block-2 | SENP1 FRET inh | SENP6 inh | SENP8 inh conf | others
N#Cc1ccc(OCc2ccc(C(=O)O)o2)cc1 | 6.2 | 16.6 | 12.4 | 1.2 | 23.7 | nt
O=C1c2cccnc2C(=O)N1Cc1ccc(S(=O)(=O)N2CCOc3ccccc32)cc1 | 14.9 | -0.8 | 4.6 | -0.2 | 9.4 | nt
COc1ccc(-c2nc3ncccn3c2Nc2ccccc2)cc1 | -62.0 | 6.1 | 3.0 | 37.0* | 14.5 | nt | SENP1 inh conf=-4.7;SENP1 kin conf=22.8
Cc1cc(O)c(C(C)C)cc1N=Cc1ccc([N+](=O)[O-])cc1 | 94.9* | nt | nt | 2.0 | nt | 10.7
CC(C)CCNC(=O)C1(c2cccs2)CCOCC1 | 41.4* | -3.5 | -8.4 | -0.5 | 17.0 | 4.3
O=C(O)CCc1ccc(-c2ccc(Br)cc2)n1NC(=O)c1ccc([N+](=O)[O-])cc1 | 44.1* | 4.6 | 0.2 | 2.5 | -10.1 | 25.2
Clc1ccc(-c2ccc(C=Nc3ccc(N4CCOCC4)cc3)o2)c(Cl)c1 | 3.8 | 4.9 | -4.2 | 32.2* | -2.0 | nt | SENP1 inh conf=-1.9;SENP1 kin conf=2.8
Cc1cc(C)c(C(=O)N2CCC(N3CCC(C(=O)NC(C)C)CC3)CC2)o1 | -27.5 | -4.1 | -8.7 | -37.0 | -17.2 | nt
COCCCNC(=O)c1ccc(S(=O)(=O)c2ccc(Cl)cc2)c(NC(C)=O)c1 | -20.2 | 1.3 | -5.2 | 1.5 | -5.5 | nt
COC(=O)/C=C1\S/C(=N/NC(=O)c2ccc(OC)cc2)NC1=O | 2.7 | -3.6 | 1.9 | 53.9* | 7.7 | nt | SENP1 inh conf=6.8;SENP1 kin conf=7.6
O=C1NC(=Nc2ccccc2)S/C1=C\c1ccccc1 | -13.4 | 11.9 | -3.2 | -1.2 | 5.4 | nt
O=C(COC(=O)Cn1nnc2ccccc21)Nc1ccccc1Br | 17.3 | -4.0 | -0.2 | 6.1 | 9.5 | nt
O=C(NCc1nc2ccccc2[nH]1)C1=C[C@H](c2ccc(C(F)(F)F)cc2)C[C@H](OCCCCO)O1 | 4.5 | -14.7 | -13.6 | -0.5 | -1.3 | nt
O=[N+]([O-])c1ccc(C=NNc2ccccc2)cc1 | 44.3* | nt | nt | 71.6* | nt | 24.9 | SENP1 inh conf=59.0*;SENP1 kin conf=43.0*
COc1ccc(C(=O)Nc2sc(C)c(C)c2CN2CC(C)OC(C)C2)cc1 (centres undefined) | -196.7 | -10.4 | -13.8 | -1.5 | -5.0 | nt
CCN(C(=O)COC(=O)c1cnc(C)cn1)C1CCCCC1 | 40.5* | 5.7 | 3.6 | 0.4 | 8.7 | 4.5
CN(N=Cc1cccc2cccnc12)c1ccc([N+](=O)[O-])cc1[N+](=O)[O-] | 41.4* | nt | nt | 31.4* | nt | 10.0 | SENP1 inh conf=34.5*;SENP1 kin conf=22.4
CC(=O)C1=C(c2ccc(Br)cc2)C(=O)c2ccccc2C1=O | 9.5 | nt | nt | 11.6 | nt | nt
Cc1cccc(C(=O)NC2CCCCCCC2)c1 | 11.7 | 4.5 | -12.8 | -1.9 | 11.0 | nt
Cc1nc2ccc(NS(=O)(=O)c3ccc(Br)cc3)cc2s1 | -1.4 | -7.0 | 0.8 | 40.5* | 4.4 | nt | SENP1 inh conf=23.4;SENP1 kin conf=22.1
CN(C)c1ccc(/C=C2\Oc3ccc(C#Cc4cccc(N)c4)cc3C2=O)cc1 | -489.3 | -4.9 | 3.3 | -21.7 | -18.1 | nt
CN(C)c1ccc(NC(=S)c2ccc3ccccc3n2)cc1 | 41.5* | -14.4 | -12.4 | 22.1 | 5.3 | 18.2
O=C(NC1C(=O)NNC1c1ccccc1)c1ccccc1 (centres undefined) | 55.1* | -4.7 | -4.5 | 4.4 | 13.5 | 16.7
Cc1c(Cl)cccc1NC(=S)N1CCN(C(=O)C2CCCO2)CC1 (centres undefined) | 19.4 | 7.5 | -5.0 | 3.9 | -0.5 | nt
COCCNC(=S)Nc1ccc(N2CCOCC2)c(S(=O)(=O)Nc2ccccc2OC)c1 | 7.8 | 2.7 | -10.4 | 2.0 | -0.1 | nt
COc1ccc(NC(=O)NNS(=O)(=O)c2ccc(OC)c(OC)c2)c(OC)c1 | 7.4 | -1.3 | -0.6 | 0.8 | -15.0 | nt
CCC1CCCCN1S(=O)(=O)c1ccc(-n2cnnn2)c(C)c1 (centres undefined) | 7.0 | 1.6 | 1.7 | -0.2 | 0.3 | nt
O=C(/C=C/c1ccccc1)Nc1cc(NC(=O)/C=C/c2ccccc2)cc(C(=O)O)c1 | 11.3 | 5.2 | 4.6 | 1.7 | -3.1 | nt
CCc1ccc2c(c1)c1nc(C)sc1n2CC | 95.7* | 8.8 | 9.2 | 3.6 | 20.4 | 15.0
